The target of one series is T1, human α2BAR (Homo sapiens, UniProt P18089).
T1 sequence (P18089 1-450): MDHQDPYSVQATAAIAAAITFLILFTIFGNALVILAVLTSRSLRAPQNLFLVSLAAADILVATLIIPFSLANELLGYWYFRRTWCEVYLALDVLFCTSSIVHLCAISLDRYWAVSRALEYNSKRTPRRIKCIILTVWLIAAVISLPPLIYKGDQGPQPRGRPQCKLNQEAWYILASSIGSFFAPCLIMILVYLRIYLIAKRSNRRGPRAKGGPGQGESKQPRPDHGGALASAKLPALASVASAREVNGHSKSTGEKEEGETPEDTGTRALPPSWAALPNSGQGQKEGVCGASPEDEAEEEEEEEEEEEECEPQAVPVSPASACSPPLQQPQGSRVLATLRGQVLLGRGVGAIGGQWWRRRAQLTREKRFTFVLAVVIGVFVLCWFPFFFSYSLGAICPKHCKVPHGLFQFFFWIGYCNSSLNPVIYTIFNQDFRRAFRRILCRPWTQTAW
The series is described as follows: Radioligand binding, human α2BAR. The note with it: read-out: Kd of radioligand; saturation, HEK293T membranes.

The target of the next series is T2, murine α2AAR (Mus musculus, UniProt Q01338).
T2 sequence (Q01338 1-465): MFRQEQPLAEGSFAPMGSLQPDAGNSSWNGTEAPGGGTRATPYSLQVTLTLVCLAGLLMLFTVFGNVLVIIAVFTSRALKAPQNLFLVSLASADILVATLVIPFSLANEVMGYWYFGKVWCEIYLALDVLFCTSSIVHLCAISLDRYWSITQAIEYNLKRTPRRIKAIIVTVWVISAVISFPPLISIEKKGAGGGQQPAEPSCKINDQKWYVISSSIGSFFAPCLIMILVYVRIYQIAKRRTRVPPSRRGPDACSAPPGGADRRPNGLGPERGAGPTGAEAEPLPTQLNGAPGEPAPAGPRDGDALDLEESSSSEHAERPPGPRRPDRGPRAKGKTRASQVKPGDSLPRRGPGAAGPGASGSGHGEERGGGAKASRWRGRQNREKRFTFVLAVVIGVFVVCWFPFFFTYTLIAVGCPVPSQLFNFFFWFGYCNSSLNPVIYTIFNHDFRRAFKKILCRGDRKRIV
The series is described as follows: Radioligand binding, murine α2AAR. To be noted: read-out: Kd of radioligand; saturation, HEK293T membranes.

Series [1] concerns the target T3, human α2AAR (Homo sapiens, UniProt P08913).
T3 sequence (P08913 1-465): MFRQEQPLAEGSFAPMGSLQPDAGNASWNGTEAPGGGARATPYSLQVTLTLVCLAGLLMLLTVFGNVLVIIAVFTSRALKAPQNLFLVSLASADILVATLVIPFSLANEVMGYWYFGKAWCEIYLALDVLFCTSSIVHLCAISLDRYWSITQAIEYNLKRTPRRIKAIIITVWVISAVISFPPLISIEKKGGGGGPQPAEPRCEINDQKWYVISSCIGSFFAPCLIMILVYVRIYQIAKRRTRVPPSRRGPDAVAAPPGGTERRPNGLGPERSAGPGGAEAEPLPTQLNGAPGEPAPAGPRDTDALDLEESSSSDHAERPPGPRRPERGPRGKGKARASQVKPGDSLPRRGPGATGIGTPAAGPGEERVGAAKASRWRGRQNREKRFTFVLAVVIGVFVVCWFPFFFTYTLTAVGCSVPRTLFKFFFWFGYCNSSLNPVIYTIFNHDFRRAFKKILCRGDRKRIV
The series is described as follows: Radioligand binding, human α2AAR. The note with it: read-out: Kd of radioligand; saturation, HEK293T membranes.

For the next series, the target named is T4, human α2C (Homo sapiens, UniProt P18825).
T4 sequence (P18825 1-462): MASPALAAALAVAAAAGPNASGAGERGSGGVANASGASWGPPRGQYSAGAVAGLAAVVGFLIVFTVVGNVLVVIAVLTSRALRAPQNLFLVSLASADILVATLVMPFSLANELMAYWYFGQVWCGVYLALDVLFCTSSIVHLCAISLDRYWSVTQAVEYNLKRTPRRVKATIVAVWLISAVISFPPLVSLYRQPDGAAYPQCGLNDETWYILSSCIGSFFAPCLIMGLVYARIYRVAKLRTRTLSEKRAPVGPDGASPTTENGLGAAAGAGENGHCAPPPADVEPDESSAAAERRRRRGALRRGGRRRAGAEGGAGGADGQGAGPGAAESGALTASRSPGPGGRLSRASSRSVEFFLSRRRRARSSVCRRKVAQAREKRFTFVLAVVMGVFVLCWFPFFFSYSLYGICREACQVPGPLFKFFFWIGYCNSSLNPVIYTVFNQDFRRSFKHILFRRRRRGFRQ
Briefly: Radioligand binding, α2C. The note with it: read-out: Kd of radioligand; saturation, HEK293T membranes.

In series [2] the target is T3, human α2AAR. The series is described as follows: Gαi BRET G protein activation assay. It is filed as cell-based. The procedure, abridged: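 HEK293T cells were co-transfected with α2AAR, Gαi1-RLucII, Gβ1 and Gγ2-GFP10. After 48 h the medium was replaced with PBS and cells were stimulated with ligand for 10 min at 37°C. Coelenterazine 400a (2.5 µM final) was added 5 min before reading. BRET was taken as acceptor/donor emission (515/410 nm) and normalised to buffer (0%) and maximal norepinephrine (100%). There were 3–17 experiments, each in duplicate. Receptor surface expression was checked by anti-FLAG ELISA.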
In general terms: BRET reads energy transfer from a luciferase to a nearby fluorophore.

For series [3], the target named is T3, human α2AAR. Briefly: ebBRET-based EMTA G protein and β-arrestin coupling panel. The format is cell-based. The procedure, abridged: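 ebBRET in HEK293SL cells transfected with premixed biosensor DNA plus α2AAR using PEI (3:1). DNA was 0.57 μg, or 1 μg total for G12/13, and cells were seeded at 3.5×10^4 cells/well for 48 h. Gα activation was read as translocation of RlucII-tagged effectors (p63-RhoGEF for Gq/11, Rap1-GAP for Gi/o, PDZ-RhoGEF for G12/13) to rGFP-CAAX. β-arrestin-1/2-RlucII was also read against rGFP-CAAX. Cells sat in Tyrode HEPES 1 h, then received increasing compound concentrations 10 min at 37°C, with 1 μM Prolume purple for the final 6 min.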

Series [4] concerns the target T3, human α2AAR. Briefly: Internalization assay with rGFP-CAAX and rGFP-FYVE biosensors. The format is cell-based. The note with it: for receptor internalization: both biosensors.
A short description of a further series: Pharmacokinetics in mice. The format is in vivo. To be noted: 10-mg/kg i.v. and 30-mg/kg p.o. An outline of the steps:
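C57BL/6 mice were dosed 10 mg/kg i.v. or 30 mg/kg p.o., with vehicle-dosed groups alongside. One analogue was formulated in 20% v/v HβCD in saline. Sparse sampling used three mice per time point (one for vehicle). Blood was drawn from the orbital sinus into K3EDTA under tribromoethanol (150 mg/kg i.p.), and plasma was spun at 4000 rpm, 10 min, 4°C. Brain was homogenised in ice-cold PBS. Samples were analysed by HPLC-MS/MS; values below LLOQ were set to zero.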

Series [5] can be described thus: Metabolic stability in rat liver microsomes. To be noted: male rat liver microsomes, 1 hour, 20 μM. It is filed as in vitro ADME. An outline of the steps: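 Pooled male Sprague Dawley rat liver microsomes (0.25 mg protein per tube) were incubated with test compound or a positive control (20 µM final). Buffer was 50 mM Tris, 5 mM MgCl2, pH 7.4. Incubation was at 37°C on a rotating carousel.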

Series [6] has as its system spared nerve injury (SNI) mice. Briefly: SNI model of neuropathic pain, mechanical. It is filed as in vivo. The procedure, abridged:
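Spared nerve injury: under isoflurane, two of the three sciatic nerve branches were ligated and transected distally, leaving the sural nerve intact. Testing was done 7–14 days after injury. Atipamezole (2 mg/kg i.p.) was given 15 min before s.c. agonist, and testing followed 30 min after agonist. Hindpaw thresholds were measured with von Frey filaments by the up-down method, by a blinded experimenter.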

In the next series the test system is naïve (uninjured) mice. Briefly: Mechanical withdrawal thresholds in naïve mice. The format is in vivo. To be noted: 5 mg/kg s.c. An outline of the steps:
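Uninjured mice were habituated for 1 h in Plexiglas cylinders and tested 30 min after s.c. dosing. Hindpaw mechanical thresholds were found with von Frey filaments by the up-down method. The experimenter was blind to treatment, and animals were randomly assigned to compound or vehicle.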

Series [7] has as its system mice. Briefly: Tail flick. It is filed as in vivo. The note with it: tail flick 50°C, s.c. An outline of the steps:
(§1)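 WT and α2AAR D79N mice were habituated for 1 h in cylinders and tested 30 min after s.c. dosing. The tail was immersed in a 50°C water bath to measure heat sensitivity. The experimenter was blind to treatment.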

Another series has as its system α2AAR D79N mutant mice. The series is described as follows: Tail flick. The note with it: tail flick 50°C, versus WT. The format is in vivo. The procedure, abridged: as §1
Series [8] has as its system mice. The series is described as follows: Rotarod motor test. The format is in vivo. The procedure, abridged:
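Mice were first trained three times for 5 min on an accelerating rotating rod before any compound. They were then tested 30 min after s.c. dosing, with the experimenter blind to treatment.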
(In general: Falling from the rotarod earlier than controls is read as motor impairment.)

Series [9] concerns α2AAR D128^3.32 mutant receptors. The format is cell-based, human.
Series [10] deals with mice. Briefly: Constipation assay. The note with it: i.p.; morphine 10 mg/kg, dexmedetomidine 30 μg/kg, ‘9087 5 mg/kg; versus vehicle.
In series [11] the target is α2AAR D128^3.32 mutant receptors (Homo sapiens, UniProt P08913, D128A). It is filed as cell-based. The note with it: D128^3.32A versus wild type.
α2AAR D128^3.32 mutant receptors (Homo sapiens, UniProt P08913, D128A), sequence (P08913 whole entry D128A): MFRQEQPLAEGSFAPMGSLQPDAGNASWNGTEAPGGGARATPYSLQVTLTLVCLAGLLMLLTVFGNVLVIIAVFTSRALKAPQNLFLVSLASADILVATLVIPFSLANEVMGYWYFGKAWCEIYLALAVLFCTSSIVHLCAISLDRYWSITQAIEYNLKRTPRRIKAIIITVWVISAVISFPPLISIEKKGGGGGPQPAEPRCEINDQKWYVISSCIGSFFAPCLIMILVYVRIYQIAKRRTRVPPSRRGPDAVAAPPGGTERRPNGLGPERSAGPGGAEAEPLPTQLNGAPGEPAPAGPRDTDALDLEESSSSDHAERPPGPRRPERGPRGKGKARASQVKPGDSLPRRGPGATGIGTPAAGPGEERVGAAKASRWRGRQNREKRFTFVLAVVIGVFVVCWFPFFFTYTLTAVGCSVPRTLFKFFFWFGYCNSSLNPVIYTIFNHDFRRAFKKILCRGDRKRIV

Entries after “also recorded” stand apart in the source; their conditions may differ. Like-named read-outs stand apart in the source and are kept apart here.

Consider `COC1(C2=NCCN2)COc2ccccc2O1` (centres unmarked) [[^3H]RX82,1002], for which the Kd at human α2BAR came to 2.3 ± 0.52 nM; on murine α2AAR it was 1.8 ± 0.61 nM; on human α2AAR [1], 0.54 ± 0.024 nM; at human α2C, 0.58 ± 0.11 nM.
Regarding `Clc1ccc2cccc(Nc3ccncc3)c2c1` [PS75], the “increased potency compared with ‘9087” value at human α2AAR [2] (Gi activation) worked out at 11 fold. For the same compound, the “Emax, Gi activation” value on human α2AAR [2] (Gαi BRET, % of norepinephrine response) amounted to 82%. Further, on human α2AAR [2] (abstract), a half-maximal response (EC50) required 4.8 nM. Also, the “G protein and β-arrestin subtype signaling profile” value on human α2AAR [3] was “preferentially activated Gi, Go, and Gz (Gi/o/z) signaling; also recorded: retained the preferential signaling through the Gi/o versus other G protein families and β-arrestins”. Also, at human α2AAR [4], the receptor internalization result is on record as “negligible receptor internalization”. In addition, the “disappearance of α2AARs from the plasma membrane” value on human α2AAR [4] (α2AAR-RlucII/rGFP-CAAX biosensor) is recorded as “no effect”. On human α2AAR [4] (α2AAR-RlucII/rGFP-FYVE biosensor), the “relocalization of the receptors in endosomes” value is given as “marginal effect at the highest concentrations”. Moreover, the “oral bioavailability” value in the series “Pharmacokinetics in mice” is “fully bio-available”. Besides, in [5], the metabolic stability result was “remain largely unmodified”. The “effect of atipamezole on the agonist's effect” value in series [6] (atipamezole 2 mg/kg i.p. 15 min before agonist) is recorded as “partially reversed”. For the same compound, in [6] (s.c.), the “effect on mechanical thresholds / allodynia” value is reported as “completely reversed the mechanical hypersensitivity”. Moreover, the “baseline mechanical withdrawal thresholds” value in the series on naïve (uninjured) mice is “did increase the mechanical thresholds”. Besides, in the series with mice [7], the withdrawal latencies result is given as “increased withdrawal latencies”. Besides, in the series on α2AAR D79N mutant mice, the “analgesia in D79N mutant mice” value is on record as “substantially decreases the analgesia” and the “reduction of analgesia in D79N mutant mice” value is above 50%. In addition, in the series on mice [8], the “motor impairment and sedation” value is listed as “did not have an effect on the rotarod test; also recorded: do not cause sedation or motor impairment at analgesic doses”.
In the case of `NC[C@H](O)c1ccc(O)c(O)c1` [norepinephrine], the “G protein and β-arrestin subtype signaling profile” value on human α2AAR [3] was “strongly activated multiple additional G proteins and β-arrestins”. For the same compound, the receptor internalization result on human α2AAR [4] was “comparable responses for both biosensors”. In addition, the “Gi activation and β-arrestin recruitment on substitutions to D128^3.32” value in series [9] is listed as “almost complete loss”.
Consider `Brc1c(NC2=NCCN2)ccc2nccnc12` [brimonidine], for which the “G protein and β-arrestin subtype signaling profile” value on human α2AAR [3] was “strongly activated multiple additional G proteins and β-arrestins”. On human α2AAR [4], the receptor internalization result was “comparable responses for both biosensors”.
Take `CN1CC[C@]23c4c5ccc(O)c4O[C@H]2[C@@H](O)C=C[C@H]3[C@H]1C5` [morphine]: the “analgesia in D79N mutant mice” value with α2AAR D79N mutant mice was “does not affect; also recorded: not significantly altered by the mutation”. In addition, the “constipation, accumulated pellets over 6 hours” value in the series on mice [10] was “induced constipation”.
`Cc1cccc([C@H](C)c2cnc[nH]2)c1C` [dexmedetomidine]: the “G protein and β-arrestin subtype signaling profile” value on human α2AAR [3] is “strongly activated multiple additional G proteins and β-arrestins”. Moreover, the receptor internalization entry at human α2AAR [4] is “about half of this response”. Further, the “Gi EC50 fold higher” value in series [11] is recorded as 170,000 fold. In addition, the “Gi activation and β-arrestin recruitment on substitutions to D128^3.32” value in [9] is “almost complete loss”. In addition, the “analgesia in D79N mutant mice” value in the series on α2AAR D79N mutant mice was “no longer induced analgesia in the mutant mice”; with α2AAR D79N mutant mice (listed as DEX), “substantially decreases the analgesia”. The “motor impairment and sedation” value in the series on mice [8] was “complete sedation; also recorded: full sedation”; in the series with mice [8] (listed as DEX) it was “significant impairment and complete sedation at higher doses”.

What is called Kd is the equilibrium constant for the complex coming apart. As usually defined, the EC50 is the midpoint of the concentration-response curve. The low end stands for a more potent agent, the high end for a less potent agent.

Values taken from PMC10360211 (Science (New York, N.Y.), 2022).
